The record followed here is ChEMBL document CHEMBL1134957, “Synthesis and SAR of 4-carboxy-2-azetidinone mechanism-based tryptase inhibitors” (Bioorg Med Chem Lett, 2002).

For series [1], the species on record is Homo sapiens. Briefly: Selectivity for human tryptase compared to human tissue plasminogen activator tissue.
The species named for series [2] is Homo sapiens. Description: Selectivity for human tryptase compared to human plasmin.
For series [3], the species on record is Homo sapiens. Description: Selectivity for human tryptase compared to human trypsin.
The target in series [4] is Tryptase (Homo sapiens, UniProt Q9BZJ3+Q15661+Q9NRR2). Description: In vitro inhibition of human tryptase.
Series [5] can be described thus: Aqueous Stability (half-life period) at pH 9 and 37 degrees. The conditions noted are these: aqueous solution. Format: ADME. Summed up: (§1)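 Compound half-life, reported in hours, was measured by incubation in aqueous buffer at 37 °C, run separately at pH 7 and pH 9.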
Series [6] can be described thus: Aqueous Stability (half-life period) at pH 7 and 37 degrees. The series is classed as ADME. Conditions: aqueous solution. Summed up:
as §1

Series [7] is filed under the species Homo sapiens. Description: Selectivity for human tryptase compared to human urokinase plasminogen activator.
The species entered for series [8] is Homo sapiens. Briefly: Selectivity for human tryptase compared to human thrombin.
The species named for series [9] is Homo sapiens. Description: Ratio of inhibitiroy activities against human tryptase and human plasminogen activator urokinase microPa.
For series [10], the species on record is Cavia porcellus. Briefly: Effect (increase in lung resistance (Rlung)) on pulmonary mechanics of ovalbumin-sensitized guinea pigs following allergen induced bronchoconstriction. The series is classed as functional. Summed up:
(§2)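 Guinea pigs were sensitized by ip ovalbumin with aluminum hydroxide on days 0 and 14, plus cyclophosphamide (30 mg/kg) on day 12, and used between days 35 and 65. Under Na-pentobarbital anesthesia they were mechanically ventilated, with intratracheal flow and pressure recorded in real time. Ten min before iv ovalbumin challenge, compound was given as an intratracheal aerosol spray. Rlung and Cdyn were recorded as % change (n=9).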

The species named for series [11] is Cavia porcellus. Briefly: Effect (decrease in dynamic lung compliance) on pulmonary mechanics of ovalbumin-sensitized guinea pigs following allergen induced bronchoconstriction. Format: functional. Summed up: as §2
Series [12] has as its system Cavia porcellus. Briefly: Effect (decrease in dynamic lung compliance) on pulmonary mechanics of ovalbumin-sensitized guinea pigs following allergen induced bronchoconstriction upon intratracheal dosage of 75 ug/kg 10 min prior to ovalbumin challenge. The series is classed as functional. Summed up: as §2
The test system of series [13] is Cavia porcellus. Description: Effect (increase in lung resistance (Rlung)) on pulmonary mechanics of ovalbumin-sensitized guinea pigs following allergen induced bronchoconstriction upon intratracheal dosage of 75 ug/kg 10 min prior to ovalbumin challenge. Format: functional. Summed up:
as §2

Series [14] is filed under the species Cavia porcellus. Briefly: Dose required for the inhibition of the cellular inflammatory response in ovalbumin-sensitized guinea pigs was evaluated by the reduction in cell count by 70-80%. Format: functional. Summed up: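 Ovalbumin-sensitized guinea pigs were given saline or compound as an intratracheal spray at two dose levels (75 or 225 per kg), and the tracheal incision was closed. Ovalbumin was injected into the jugular vein about 6 min after dosing, and the animals recovered from anesthesia. Bronchoalveolar lavage cell counts and protein were measured 24 h later. Controls were sham-operated animals without ovalbumin challenge.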

Regarding `N=C(N)NCCC[C@H]1C(=O)N(C(=O)Nc2ccccc2)[C@@H]1C(=O)O` (stereo in doubt) [listing 1 of 2 here], the Selectivity ratio in [1] is greater than 6; in series [2] it was greater than 6; in series [3], 0.3.
Regarding `N=C(N)NCCC[C@H]1C(=O)N(C(=O)Nc2ccccc2)[C@@H]1C(=O)O` (stereo in doubt; 8a) [listing 1 of 2 here], the half-maximal inhibitory concentration (IC50) in series [4] is on record as 6 nM. Moreover, the values for the half-life in series [5] and in [6] were 132 min and greater than 2880 min, respectively.
With `CC(C)(C)OC(=O)N1CCN(C(=O)N2C(=O)[C@H](CCCN=C(N)N)[C@H]2C(=O)N2CCCCC2)CC1`, the Selectivity ratio turned out to be 4430 in [1]; 246 in series [7]; 205 in [2]; 1 in series [3]; 155 in [8]. The same compound yielded an IC50 in series [4] of 3 nM. The half-life is 48 min in series [5] and greater than 2880 min in [6].
As to `N=C(N)NCCC[C@H]1C(=O)N(C(=O)Nc2ccccc2)[C@@H]1C(=O)O` (stereo in doubt; 8a) [listing 2 of 2 here], the Selectivity ratio came out at 117 in [1]; 3 in series [7]; 52 in series [2]; 1 in series [3]; 1550 in [8].
Consider `N=C(N)NCCC[C@H]1C(=O)N(C(=O)c2cccs2)[C@@H]1C(=O)O`, for which the Selectivity ratio in series [1] turned out to be 109; in [7], 5; in series [2], 12; in [3] it was 3; in [8], 190. The compound also had a half-inhibitory concentration (IC50) in series [4] of 1 nM. Further, the half-life in series [5] was less than 6 min; in [6] it was 522 min.
For the compound `CCN(CC)C(=O)N1CCN(C(=O)N2C(=O)[C@H](CCCN=C(N)N)[C@H]2C(=O)O)CC1`, the Selectivity ratio was greater than 6600 in [1]; 520 in series [7]; 227 in series [2]; 3 in series [3]; greater than 6600 in series [8]. In [4], the IC50 stood at 5 nM. Besides, the half-life in [5] is 384 min; in series [6], greater than 2880 min.
For `CC(C)(C)CC(=O)N1CCN(C(=O)N2C(=O)[C@H](CCCN=C(N)N)[C@H]2C(=O)O)CC1`, the Selectivity ratio in series [1] was greater than 1000; in series [7], 8; in [2] it was 314; in [3], 1.5; in series [8], greater than 1000. Further, the 50% inhibitory concentration (IC50) in [4] amounted to 11 nM. The half-life in series [5] was 390 min; in series [6], greater than 2880 min.
For the compound `CC(C)(C)OC(=O)N1CCN(C(=O)N2C(=O)[C@H](CCCN=C(N)N)[C@H]2C(=O)O)CC1`, the Selectivity ratio is greater than 8250 in series [1]; 218 in [7]; 295 in series [2]; 8 in [3]; greater than 8250 in series [8]. The compound also gave a concentration for half-maximal inhibition (IC50) in series [4] of 4 nM. Besides, the half-life in [5] was 372 min; in [6], greater than 2880 min.
Regarding `N=C(N)NCCC[C@H]1C(=O)N(C(=O)Nc2ccccc2)[C@@H]1C(=O)O` (relative stereo), the half-maximal inhibitory concentration (IC50) in series [4] is reported as 992 nM.
Regarding `N=C(N)NCCC[C@H]1C(=O)N(C(=O)c2ccc(-c3ccccc3)cc2)[C@@H]1C(=O)O`, the Selectivity ratio in series [1] was 1610; in series [7] it was 3270; in series [2], 8; in [3] it was 2; in series [8], 65. The same compound came in with a half-inhibitory concentration (IC50) in series [4] of 1 nM. Further, the half-life in series [5] is less than 6 min; in series [6], 666 min.
`COC(=O)N1CCN(C(=O)N2C(=O)[C@H](CCCN=C(N)N)[C@H]2C(=O)O)CC1`: the Selectivity ratio was greater than 1200 in series [1]; 70 in series [9]; 210 in series [2]; 2 in series [3]; 683 in series [8]. The half-maximal inhibitory concentration (IC50) in series [4] is reported as 9 nM. The results for the half-life in series [5] and in series [6] were 336 min and greater than 2880 min, respectively.
Turning to `N=C(N)NCCC[C@H]1C(=O)N(C(=O)N2CCN(S(=O)(=O)c3ccccc3)CC2)[C@@H]1C(=O)O`, the Selectivity ratio was greater than 2500 in series [1]; 43 in [7]; 147 in [2]; 14 in series [3]; 556 in series [8]. Further, the 50% inhibitory concentration (IC50) in series [4] is given as 13 nM. Moreover, the results for the half-life in series [5] and in series [6] were 102 min and greater than 2880 min, respectively.
Take `N=C(N)NCCC[C@H]1C(=O)N(C(=O)N2CCN(C(=O)OCCc3ccccc3)CC2)[C@@H]1C(=O)O`: the Selectivity ratio in series [1] was determined as 14200; in [7] it was 926; in [2], 302; in [3], 8; in [8], 3320. The compound also had a 50% inhibitory concentration (IC50) in series [4] of 0.7 nM. Also, the half-life is 420 min in series [5] and greater than 2880 min in [6].
For the compound `N=C(N)NCCC[C@H]1C(=O)N(C(=O)c2ccccc2)[C@@H]1C(=O)O`, the Selectivity ratio in series [1] was determined as 128; in series [7] it was 3; in series [2], 17; in [3], 1; in [8] it was 142. Moreover, the half-inhibitory concentration (IC50) in series [4] came to 9 nM.
Compound `N=C(N)NCCC[C@H]1C(=O)N(C(=O)Nc2ccccc2)[C@@H]1C(=O)O` (stereo in doubt) [listing 2 of 2 here] displayed an IC50 in series [4] of 5380 nM.
Regarding `CC(C)(C)C(=O)N1CCN(C(=O)N2C(=O)[C@H](CCCN=C(N)N)[C@H]2C(=O)O)CC1`, the Selectivity ratio is greater than 1500 in series [1]; 154 in series [7]; 232 in [2]; 3 in [3]; greater than 1500 in series [8]. Besides, the IC50 in series [4] turned out to be 7 nM. In addition, the half-life in [5] is 150 min; in series [6], greater than 2880 min.
For `CNC(=O)[C@@H]1[C@@H](CCCN=C(N)N)C(=O)N1C(=O)N1CCN(C(=O)OC(C)(C)C)CC1`, the Selectivity ratio in series [1] amounted to 6800; in series [7] it was 75; in series [2] it was 172; in [3], 3; in series [8], 177. The IC50 in series [4] turned out to be 0.7 nM. Moreover, the half-life is 18 min in [5] and 1910 min in series [6].
For the compound `CC(C)(C)NC(=O)N1CCN(C(=O)N2C(=O)[C@H](CCCN=C(N)N)[C@H]2C(=O)O)CC1`, the Rlung is 421 % delta in series [10] and 89 % delta in [13]. Moreover, the Selectivity ratio in series [1] was greater than 8250; in series [7] it was 135; in series [2], 430; in [3], 18; in series [8], 2620. For the same compound, the values for the Cdyn in series [11] and in series [12] were -69 % delta and -43 % delta, respectively. The same compound yielded an IC50 in series [4] of 4 nM. Also, the Dose in series [14] came out at 225 µg/kg. Moreover, the half-life is 480 min in series [5] and greater than 2880 min in series [6].
`N=C(N)NCCC[C@H]1C(=O)N(C(=O)N2CCN(C(=O)c3ccccc3)CC2)[C@@H]1C(=O)O`: the Selectivity ratio in series [1] is greater than 2000; in [7], 142; in series [2], 332; in [3] it was 1; in series [8], 286. Besides, the IC50 in series [4] was determined as 5.2 nM. Moreover, the figures for the half-life in series [5] and in series [6] were 234 min and greater than 2880 min, respectively.
Consider `N=C(N)NCCC[C@H]1C(=O)N(C(=O)NCc2ccccc2)[C@@H]1C(=O)O`, for which the Selectivity ratio is 465 in series [1]; 16 in series [7]; 45 in series [2]; 2 in series [3]; 465 in [8]. The compound further had an IC50 in series [4] of 71 nM. Moreover, the figures for the half-life in [5] and in series [6] were 408 min and greater than 2880 min, respectively.
As for `N=C(N)NCCC[C@H]1C(=O)N(S(=O)(=O)c2ccc(-c3ccccc3)cc2)[C@@H]1C(=O)O`, the Selectivity ratio in series [1] came to 4370; in series [7] it was 44; in series [2] it was 47; in series [3] it was 1; in series [8], 7. The same compound showed an IC50 in series [4] of 1 nM. Moreover, the half-life in [5] is less than 6 min; in series [6], 636 min.
`N=C(N)NCCC[C@H]1C(=O)N(C(=O)NC2CCCCC2)[C@@H]1C(=O)O`: the results for the half-life in [5] and in series [6] were 546 min and greater than 2880 min, respectively.
As for `CC(C)(C)OC(=O)N1CCN(C(=O)N2C(=O)[C@H](CCCN=C(N)N)[C@H]2C(N)=O)CC1` (single isomer, unassigned), the Selectivity ratio in series [1] amounted to 8300; in series [7] it was 82; in series [2], 227; in series [3], 6; in series [8], 105. The IC50 in [4] is 0.4 nM. Further, the half-life in series [5] is 18 min; in series [6], 2520 min.

The term IC50 denotes the concentration that inhibits the measured activity by half. Higher therefore signals weaker potency. By half-life is commonly meant the time in which the quantity being followed falls by half.
